In ChEMBL document CHEMBL4330127, “Discovery of Novel Pyruvate Dehydrogenase Kinase 4 Inhibitors for Potential Oral Treatment of Metabolic Diseases” (J Med Chem, 2019):
Calls of active or inactive are those of the source. The calls are words filed in the database; no cut-off is given here.

Key:
[1] = system: RKO; experiment: Induction of apoptosis in human RKO cells after 24 hrs by Annexin V/propidium iodide staining based flow cytometry; type: functional, cell-based
[2] = system: RKO; experiment: Cell cycle arrest in human RKO cells assessed as accumulation at S phase at 10 uM after 24 hrs propidium iodide staining based flow cytometry (reference value: 19.2%); type: functional
[3] = system: HCT-116; experiment: Induction of apoptosis in human HCT116 cells assessed as late apoptotic cells at 25 uM after 24 hrs in presence of oxaliplatin by Annexin V/propidium iodide staining based flow cytometry (reference value: 14.2%); type: functional
[4] = Half life in rat at 10 mg/kg, po; type: ADME, organism-based; conditions: in vivo
Method in brief: (§1)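 Male rats given a single dose, 5 mg/kg intravenously or 10 mg/kg orally. Plasma PK parameters were reported as mean ± SD: AUCt, AUC∞, Cmax, Tmax, T1/2, CL, Vss and oral bioavailability F.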

[5] = system: RKO; experiment: Cell cycle arrest in human RKO cells assessed as accumulation at G2/M phase at 25 uM after 24 hrs in presence of oxaliplatin propidium iodide staining based flow cytometry (reference value: 39.2%); type: functional
Method in brief: (§2)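 HCT116 and RKO cells were treated with compound alone or with oxaliplatin for 24 h before harvest. Cells were stained with propidium iodide, and DNA content was analysed by flow cytometry. Cell-cycle phase populations, including sub-G1, are given as percentages.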

[6] = system: RKO; experiment: Cell cycle arrest in human RKO cells assessed as accumulation at S phase at 50 uM after 24 hrs propidium iodide staining based flow cytometry (reference value: 19.2%); type: functional
[7] = system: RKO; experiment: Induction of apoptosis in human RKO cells assessed as increase in cleaved caspase-3 expression at 10 to 50 uM after 24 hrs by Western blot analysis; type: functional, cell-based
Method in brief: (§3)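 HCT116 and RKO cells given a range of compound doses for 24 h; lysates probed by Western blot for apoptosis-related proteins (p53, BAX, BCLxL).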

[8] = system: HCT-116; experiment: Cell cycle arrest in human HCT116 cells assessed as accumulation at G2/M phase at 10 uM after 24 hrs propidium iodide staining based flow cytometry (reference value: 22.2%); type: functional; method in brief: as §2
[9] = system: HCT-116; experiment: Induction of apoptosis in human HCT116 cells assessed as late apoptotic cells at 10 uM after 24 hrs by Annexin V/propidium iodide staining based flow cytometry (reference value: 8.36%); type: functional
[10] = system: HCT-116; experiment: Induction of apoptosis in human HCT116 cells assessed as increase in cleaved caspase-3 expression at 10 to 50 uM after 24 hrs by Western blot analysis; type: functional, cell-based; method in brief: as §3
[11] = Drug metabolism in human liver microsomes assessed as hydroxyl metabolite formation at 100 uM preincubated for 5 mins followed by NADPH/UDPGA addition and measured up to 2 hrs by LC-MS/MS analysis; type: ADME, Microsome
Method in brief: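 Pooled human liver microsomes (1.0 mg/mL) were mixed with alamethicin (25 μg/mg protein) and kept on ice for 15 min. Substrate (100 μM) was added and the mix preincubated 5 min at 37 °C. NADPH (1.3 mM) and UDPGA (5 mM) were then added and incubation ran 2 h with agitation. The reaction was stopped with ice-cold acetonitrile, centrifuged, and the supernatant analysed by LC-MS/MS (ESI positive, transition 358.2 → 84.1).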

[12] = AUC (0 to infinity) in rat at 5 mg/kg, iv; type: ADME, organism-based; design: dose 5 mg/kg, route intravenous, time infinity; conditions: in vivo; method in brief: as §1
[13] = system: RKO; experiment: Induction of apoptosis in human RKO cells assessed as decrease in Bcl-XL expression at 10 to 50 uM after 24 hrs by Western blot analysis; type: functional, cell-based; method in brief: as §3
[14] = system: HCT-116; experiment: Induction of apoptosis in human HCT116 cells assessed as decrease in Bcl-XL expression at 10 to 50 uM after 24 hrs by Western blot analysis; type: functional, cell-based; method in brief: as §3
[15] = biological target: CYP3A (Homo sapiens, UniProt P08684+P20815+P24462+Q9HB55); experiment: Inhibition of CYP3A in human liver microsomes assessed as reduction in midazolam 1'-hydroxylation by tandem mass spectrometry analysis; type: ADME; conditions: probe midazolam (1'-hydroxylation)
Method in brief: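 Pooled human liver microsomes; test compound at final 0–50 μM in a cocktail incubation with probe substrates: midazolam 1′-hydroxylation (CYP3A), SN-38 glucuronidation (UGT1A1), trifluoperazine N-glucuronidation (UGT1A4), mycophenolic acid glucuronidation (UGT1A9), naloxone 3-glucuronidation (UGT2B7). Metabolites measured by tandem MS; IC50 determined; duplicate.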

[16] = system: Mus musculus; experiment: Antidiabetic activity in high-fat diet induced obese C57BL/6J mouse assessed as reduction in blood glucose level at 100 mg/kg, po administered for 1 week starting from week 4 post high fat diet followed by glucose challenge and measured up to 120 mins by IPGTT; type: functional, organism-based
Method in brief: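 Eight-week-old C57BL/6J mice were fed a high-fat diet (60% kcal fat, 0.5% cholesterol, 10% fructose) for 4 weeks. From week 4 they were dosed orally for 1 week (n = 6 per group), with sitagliptin 10 mg/kg as comparator. An intraperitoneal glucose tolerance test (1.5 g/kg glucose) followed, and the area under the curve was calculated.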

[17] = system: Vero; experiment: Cytotoxicity against African green monkey Vero cells; type: cell-based; conditions: Chlorocebus sabaeus
[18] = system: HCT-116; experiment: Cell cycle arrest in human HCT116 cells assessed as accumulation at G2/M phase at 50 uM after 24 hrs propidium iodide staining based flow cytometry (reference value: 22.2%); type: functional; method in brief: as §2
[19] = system: RKO; experiment: Cell cycle arrest in human RKO cells assessed as accumulation at sub-G1 phase at 10 uM after 24 hrs propidium iodide staining based flow cytometry (reference value: 17.6%); type: functional
[20] = system: RKO; experiment: Cell cycle arrest in human RKO cells assessed as accumulation at G1/G0 phase at 50 uM after 24 hrs propidium iodide staining based flow cytometry (reference value: 39.9%); type: functional; method in brief: as §2
[21] = system: HCT-116; experiment: Cell cycle arrest in human HCT116 cells assessed as accumulation at G2/M phase at 25 uM after 24 hrs in presence of oxaliplatin propidium iodide staining based flow cytometry (reference value: 28.2%); type: functional; method in brief: as §2
[22] = system: RKO; experiment: Induction of apoptosis in human RKO cells assessed as necrotic cells at 25 uM after 24 hrs in presence of oxaliplatin by Annexin V/propidium iodide staining based flow cytometry (reference value: 0.22%); type: functional
[23] = system: HFL1; experiment: Cytotoxicity against HFL1 cells; type: cell-based; conditions: Homo sapiens
[24] = biological target: Cytochrome P450 1A2 (Homo sapiens, UniProt P05177); experiment: Inhibition of CYP1A2 in human liver microsomes assessed as reduction in phenacetin-O-deethylation by tandem mass spectrometry analysis; type: ADME
Cytochrome P450 1A2, sequence (P05177 whole entry): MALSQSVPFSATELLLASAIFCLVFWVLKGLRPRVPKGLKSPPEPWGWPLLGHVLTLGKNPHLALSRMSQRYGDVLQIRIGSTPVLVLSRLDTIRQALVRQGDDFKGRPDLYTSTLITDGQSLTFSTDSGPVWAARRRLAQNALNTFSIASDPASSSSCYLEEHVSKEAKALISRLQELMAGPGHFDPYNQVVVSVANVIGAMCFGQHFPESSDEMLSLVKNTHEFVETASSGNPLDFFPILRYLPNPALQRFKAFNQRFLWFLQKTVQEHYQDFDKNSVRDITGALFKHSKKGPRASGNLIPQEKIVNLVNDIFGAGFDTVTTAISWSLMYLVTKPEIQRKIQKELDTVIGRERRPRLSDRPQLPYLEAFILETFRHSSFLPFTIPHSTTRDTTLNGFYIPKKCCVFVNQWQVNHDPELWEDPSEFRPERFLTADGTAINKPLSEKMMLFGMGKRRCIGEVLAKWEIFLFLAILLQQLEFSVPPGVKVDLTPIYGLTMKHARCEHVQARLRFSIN
Method in brief: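 Pooled human liver microsomes incubated with compound at 0–50 μM final; CYP probe activities (phenacetin O-deethylation for 1A2, tolbutamide 4-hydroxylation for 2C9, omeprazole hydroxylation for 2C19, dextromethorphan O-demethylation for 2D6) run as a cocktail incubation and quantified by tandem MS; duplicates; IC50 derived.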

[25] = system: RKO; experiment: Cell cycle arrest in human RKO cells assessed as accumulation at sub-G1 phase at 25 uM after 24 hrs propidium iodide staining based flow cytometry (reference value: 17.6%); type: functional
[26] = system: Mast cell; experiment: Inhibition of degranulation in IgE-labeled bone marrow-derived mast cells (unknown origin) assessed as reduction in beta-hexosaminidase release preincubated for 1 hr followed by HSA stimulation and measured after 15 mins; type: functional, cell-based
[27] = system: RKO; experiment: Cell cycle arrest in human RKO cells assessed as accumulation at G2/M phase at 50 uM after 24 hrs propidium iodide staining based flow cytometry (reference value: 23.3%); type: functional; method in brief: as §2
[28] = system: HCT-116; experiment: Cell cycle arrest in human HCT116 cells assessed as accumulation at G1/G0 phase at 10 uM after 24 hrs propidium iodide staining based flow cytometry (reference value: 42%); type: functional; method in brief: as §2

In the case of `Cl.O=C1c2ccccc2C(=O)c2c1cccc2-c1cnn(C2CCNCC2)c1`, the Activity [1] is reported as “Dose-dependent effect”, the Activity [2] is reported as 13.8% and the Activity [3] is reported as 21.8%. It also gave a half-life [4] of 21.6 h, an Activity [5] of 19.2% and an Activity [6] of 2.7%. For the same molecule, the Activity [7] was “Active”, the Activity [8] was 14.9% and the Activity [9] was 7.1%. The Activity [10] was “Active”, the Drug metabolism [11] was “Metabolite_Detected” and the AUC(0-inf) [12] was 7610 ng·h/mL. The Activity [13] was “Active”, the Activity [14] was “Active” and the IC50 [15] was 36.6 µM. For the same molecule, the Activity [16] was “Active”, the IC50 [17] was 36.4 µM and the Activity [18] was 5.3%. The Activity [19] was 21.4%, the Activity [20] was 3.4% and the Activity [21] was 33.5%. For the same molecule, the Activity [22] was 5.07%, the IC50 [23] was 36.5 µM and the IC50 [24] was 16.3 µM. The Activity [25] was 58.7%, the inhibition [26] was “Dose-dependent effect” and the Activity [27] was 2.8%. The Activity [28] was 41.6%.
